Results: ChEMBL document CHEMBL1926650, “Bioactive lignans from the rhizomes of Acorus gramineus” (J Nat Prod, 2011)

Legend:
BV-2 = assay: Anti-neuroinflammatory activity in mouse BV2 cells assessed as inhibition of LPS-induced NO production pretreated for 30 mins before LPS-stimulation measured after 24 hrs by Griess reaction; format: functional, cell-based
In short: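 Murine BV-2 microglia activated with LPS; NO output was estimated from nitrite, its soluble oxidation product, measured in the culture medium with the Griess reaction. The value is the IC50 for lowering that nitrite.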

[1] = Cytotoxicity against LPS-stimulated mouse BV2 cells assessed as cell viability after 24 hrs by MTT assay relative to control; format: cell-based, BV-2; details: read-out: Activity
A549 = assay: Cytotoxicity against human A549 cells by sulforhodamine B assay; format: functional, cell-based
HUVEC [2] = assay: Cytotoxicity against HUVEC by sulforhodamine B assay; format: cell-based; details: Homo sapiens
SK-MEL-2 = assay: Cytotoxicity against human SK-MEL-2 cells by sulforhodamine B assay; format: functional, cell-based
SK-OV-3 = assay: Cytotoxicity against human SKOV3 cells by sulforhodamine B assay; format: functional, cell-based
HUVEC [3] = assay: Selectivity index, ratio of IC50 for HUVEC to IC50 for human SKMEL2 cells

In the case of `COc1ccc(C[C@@H](CO)Oc2ccc(CCCO)cc2OC)cc1OC` [LIGRAMINOL D], the IC50 (BV-2) is reported as 18.4 µM, the viability at 24 h [1] is reported as 98.4% and the IC50 (A549) is reported as 8.28 µM. The IC50 (HUVEC [2]) was 22.6 µM, the IC50 (SK-MEL-2) was > 10 µM and the IC50 (SK-OV-3) was > 10 µM.

In the case of `COc1cc([C@H](O)[C@H](CO)Oc2ccc(CCCO)cc2OC)ccc1O`, the IC50 (BV-2) is reported as 53 µM, the viability at 24 h [1] is reported as 96.7% and the IC50 (A549) is reported as > 10 µM. For the same compound, the IC50 (SK-MEL-2) was > 10 µM and the IC50 (SK-OV-3) was > 10 µM.

For `COc1cc(C[C@H](CO)Oc2ccc(CCCO)cc2OC)ccc1O` [LIGRAMINOL E], the IC50 (BV-2) was > 200 µM, the viability at 24 h [1] was 97.1% and the IC50 (A549) was > 10 µM. For the same compound, the IC50 (SK-MEL-2) was > 10 µM and the IC50 (SK-OV-3) was > 10 µM.

For `C/C=C\c1ccc(O[C@H](C)[C@H](OC(C)=O)c2ccc(OC)c(OC)c2)c(OC)c1` [LIGRAMINOL C], the IC50 (BV-2) was 16.2 µM, the viability at 24 h [1] was 90.5% and the IC50 (A549) was 9.54 µM. For the same compound, the IC50 (HUVEC [2]) was 25.9 µM, the IC50 (SK-MEL-2) was > 10 µM and the IC50 (SK-OV-3) was > 10 µM.

With `COc1ccc([C@H]2O[C@H](c3cc(OC)c(OC)c(OC)c3)[C@@H](C)[C@@H]2C)cc1OC` the IC50 (BV-2) was 125 µM, the viability at 24 h [1] was 87.3% and the IC50 (A549) was > 10 µM. For the same compound, the IC50 (SK-MEL-2) was > 10 µM and the IC50 (SK-OV-3) was > 10 µM.

For `COc1cc([C@@H]2O[C@@H](c3cc(OC)c(O)c(OC)c3)[C@H](CO[C@@H]3O[C@H](CO)[C@@H](O)[C@H](O)[C@H]3O)[C@H]2CO)cc(OC)c1O` [LIGRAMINOL B], the IC50 (BV-2) was 23 µM, the viability at 24 h [1] was 84.4% and the IC50 (A549) was > 10 µM. The IC50 (SK-MEL-2) was > 10 µM and the IC50 (SK-OV-3) was > 10 µM.

In the case of `COc1ccc([C@H]2O[C@H](c3ccc(OC)c(OC)c3)[C@@H](C)[C@H]2C)cc1OC` [GANSCHISANDRINE], the IC50 (BV-2) is reported as 76 µM, the viability at 24 h [1] is reported as 104% and the IC50 (A549) is reported as > 10 µM. The IC50 (SK-MEL-2) was > 10 µM and the IC50 (SK-OV-3) was > 10 µM.

Compound `CNC(=N)NCCC[C@H](N)C(=O)O` [TILARGININE] has an IC50 (BV-2) of 15.4 µM and a viability at 24 h [1] of 98.7%.

For `COc1ccc([C@H]2O[C@H](c3cc(OC)c(OC)c(OC)c3)[C@@H](C)[C@H]2C)cc1OC` [LIGRAMINOL A], the IC50 (BV-2) was 21.5 µM, the viability at 24 h [1] was 88.6% and the IC50 (A549) was 6.92 µM. The IC50 (HUVEC [2]) was 27.2 µM, the “Ratio IC50” value (HUVEC [3]) was 6 and the IC50 (SK-MEL-2) was 4.53 µM. It also gave an IC50 (SK-OV-3) of 9.44 µM.

`COc1cc([C@@H]2c3cc4c(cc3[C@@H](O[C@@H]3O[C@@H]5CO[C@@H](C)O[C@H]5[C@H](O)[C@H]3O)[C@H]3COC(=O)[C@H]23)OCO4)cc(OC)c1O` [ETOPOSIDE] showed an IC50 (A549) of 0.44 µM, an IC50 (HUVEC [2]) of 1.86 µM and an IC50 (SK-MEL-2) of 0.41 µM. The IC50 (SK-OV-3) was 1.31 µM.

With `C/C=C/c1cc(OC)c(O[C@H](C)[C@H](O)c2cc(OC)c(OC)c(OC)c2)c(OC)c1` the IC50 (BV-2) was > 200 µM, the viability at 24 h [1] was 101% and the IC50 (A549) was > 10 µM. The IC50 (SK-MEL-2) was > 10 µM and the IC50 (SK-OV-3) was > 10 µM.

For `C/C=C/c1cc(OC)c(O[C@H](C)[C@H](O)c2ccc(OC)c(OC)c2)c(OC)c1`, the IC50 (BV-2) was 176 µM, the viability at 24 h [1] was 102% and the IC50 (A549) was > 10 µM. The IC50 (SK-MEL-2) was > 10 µM and the IC50 (SK-OV-3) was > 10 µM.

In the case of `COc1ccc([C@H]2O[C@@H](c3ccc(OC)c(OC)c3)[C@H](C)[C@H]2C)cc1OC` [VERAGUENSIN], the IC50 (BV-2) is reported as 48.4 µM, the viability at 24 h [1] is reported as 104% and the IC50 (A549) is reported as > 10 µM. The IC50 (SK-MEL-2) was > 10 µM and the IC50 (SK-OV-3) was > 10 µM.

In the case of `COc1cc([C@@H](O)[C@@H](CO)Oc2ccc(CCCO)cc2OC)ccc1O`, the IC50 (BV-2) is reported as 52 µM, the viability at 24 h [1] is reported as 97.5% and the IC50 (A549) is reported as > 10 µM. For the same compound, the IC50 (SK-MEL-2) was > 10 µM and the IC50 (SK-OV-3) was > 10 µM.
